Values after ≈ are worked out from the molar mass of the structure shown. Active and inactive are the calls of the source. The rule behind the calls is not given here.
What was measured:
Staphylococcus aureus [1] = experiment: Antibacterial activity against multidrug resistant Staphylococcus aureus 49589; assay type: functional
Procedure, shortened: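 Broth microdilution MIC following CLSI. Compounds were predissolved in DMSO and tested as serial 2-fold dilutions at final 100 to 0.4 µg/mL. Inoculum was 5 × 10⁵ CFU/mL, and plates were read after 18 h at 37 °C.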

[2] = test system: Staphylococcus epidermidis; experiment: Antibacterial activity against Staphylococcus epidermidis CIP 105777; assay type: functional
Escherichia coli [3] = experiment: Antibacterial activity against Escherichia coli tolC CGSC 5633; assay type: functional
CHO = experiment: Cytotoxicity against CHO cells; assay type: cell-based, Cricetulus griseus; conditions: chinese hamster
Procedure, shortened: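 CHO cells grown in RPMI with 5% fetal calf serum, then exposed to compounds 24 h at 37 °C without serum. MTT added at 300 µg/mL final, 3 h at 37 °C dark; acidified isopropanol added, 1 h at room temperature; OD at 595 nm.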

Escherichia coli [4] = experiment: Inhibition of RNA polymerase sigma-70 transcription in Escherichia coli at 10 uM; assay type: functional
Staphylococcus aureus [5] = experiment: Antibacterial activity against Staphylococcus aureus CIP 76.25; assay type: functional
[6] = test system: Staphylococcus epidermidis; experiment: Antibacterial activity against Staphylococcus epidermidis RP62A; assay type: functional
Streptococcus pneumoniae = experiment: Antibacterial activity against Streptococcus pneumoniae CIP 103566; assay type: functional
Clostridioides difficile = experiment: Antibacterial activity against Clostridium difficile DSM 1296; assay type: functional
Bacillus anthracis = experiment: Antibacterial activity against Bacillus anthracis 9131; assay type: functional
[7] = Inhibition of Escherichia coli RNA polymerase sigma-70 factor

Compound | Activity (Staphylococcus aureus [1]) | MIC [2] [µg/mL] | MIC (Escherichia coli [3]) [µg/mL] | Activity (CHO) | inhibition at 10 µM (Escherichia coli [4]) [%] | further results
Cc1nnc(SCC2=C(C(=O)O)N3C(=O)[C@@H](NC(=O)Cn4cnnn4)[C@H]3SC2)s1 | inactive |  |  |  |  | 
C=CCN1C(=O)/C(=C/c2ccc(-c3ccc(OP(=O)(O)O)cc3)o2)SC1=S |  | ≥ 100 | ≥ 100 | 50 µg/mL |  | 
CCN1CCN(C(=O)N[C@@H](C(=O)N[C@@H]2C(=O)N3[C@@H]2SC(C)(C)[C@@H]3C(=O)O)c2ccccc2)C(=O)C1=O | inactive |  |  |  |  | 
C=CCN1C(=O)/C(=C/c2ccc(-c3ccc([N+](=O)[O-])cc3)o2)SC1=S |  | ≥ 100 | ≥ 100 | >= 100 ug ml-1 | 3 | 
CC1(C)S[C@@H]2[C@H](NC(=O)[C@H](N)c3ccc(O)cc3)C(=O)N2[C@H]1C(=O)O | inactive |  |  |  |  | 
C[C@@H]1O[C@@H]1P(=O)(O)O | Active |  |  |  |  | 
C=CCN1C(=O)S/C(=C\c2ccc(-c3ccc(C(=O)O)cc3)o2)C1=O |  | ≥ 100 | ≥ 100 | >= 100 ug ml-1 | 75 | 
C=CCN1C(=O)/C(=C/c2ccc(-c3cccc(Cl)c3)o2)SC1=S |  | ≥ 100 | 12.5 (≈ 34.5 µM) | >= 100 ug ml-1 | 76 | 
CCn1cc(C(=O)O)c(=O)c2cc(F)c(N3CCNCC3)cc21 | inactive |  |  |  |  | 
C=CCN1C(=O)/C(=C/c2ccc(-c3cc(N)cc(C(=O)O)c3)o2)SC1=S |  | ≥ 100 | ≥ 100 | >= 100 ug ml-1 | 71 | 
COCCN1C(=O)N/C(=C\c2ccc(-c3cccc(C(=O)O)c3)o2)C1=O |  | ≥ 100 | ≥ 100 | >= 100 ug ml-1 | 85 | 
Cc1onc(-c2ccccc2)c1C(=O)N[C@@H]1C(=O)N2[C@@H]1SC(C)(C)[C@@H]2C(=O)O | inactive |  |  |  |  | 
NC[C@H]1O[C@H](O[C@H]2[C@H](O)[C@@H](O[C@H]3O[C@H](CO)[C@@H](O)[C@H](N)[C@H]3O)[C@H](N)C[C@@H]2N)[C@H](N)C[C@@H]1O | inactive |  |  |  |  | 
GENTAMICIN | inactive |  |  |  |  | 
C=CCN1C(=O)/C(=C/c2ccc(-c3ccc(C(N)=O)cc3)o2)SC1=S |  | ≥ 100 | 1.56 (≈ 4.21 µM) | >= 100 ug ml-1 | 102 | MIC (Staphylococcus aureus [5]): ≥ 100 µg/mL; MIC (Staphylococcus aureus [1]): ≥ 100 µg/mL; MIC [6]: ≥ 100 µg/mL; MIC (Streptococcus pneumoniae): ≥ 100 µg/mL; MIC (Clostridioides difficile): ≥ 100 µg/mL; MIC (Bacillus anthracis): 12.5 µg/mL (≈ 33.7 µM)
C=CCN1C(=O)/C(=C/c2cccc(C(=O)O)c2)SC1=S |  | ≥ 100 | ≥ 100 |  |  | IC50 [7]: ≥ 100 µM
C=CCN1C(=O)/C(=C/c2ccc(-c3ccc(C(=O)OC)cc3)o2)SC1=S |  | ≥ 100 | ≥ 100 | >= 100 ug ml-1 | 10 | 
C#CCN1C(=O)S/C(=C\c2ccc(-c3ccc(C(=O)O)cc3)o2)C1=O |  | > 100 | > 100 | >= 100 ug ml-1 | 100 | 
CC[C@H]1OC(=O)[C@H](C)[C@@H](O[C@H]2C[C@@](C)(OC)[C@@H](O)[C@H](C)O2)[C@H](C)[C@@H](O[C@@H]2O[C@H](C)C[C@H](N(C)C)[C@H]2O)[C@](C)(O)C[C@@H](C)C(=O)[C@H](C)[C@@H](O)[C@]1(C)O | inactive |  |  |  |  | 
O=C1NC(=S)S/C1=C\c1ccc(-c2ccc(C(=O)O)cc2)o1 |  | ≥ 100 | ≥ 100 | >= 100 ug ml-1 | 82 | 
CC(=O)O[C@H]1C[C@@]2(C)[C@@H](C[C@@H](O)[C@H]3[C@@]4(C)CC[C@@H](O)[C@@H](C)[C@@H]4CC[C@@]32C)/C1=C(\CCC=C(C)C)C(=O)O | Active |  |  |  |  | 
O=C(O)c1ccc(-c2ccc(/C=C3\Sc4ccccc4C3=O)o2)cc1 |  | > 100 | > 100 | >= 100 ug ml-1 | 30 | 
C=CCN1C(=O)/C(=C/c2ccc(-c3ccc(C(=O)NO)cc3)o2)SC1=S |  | ≥ 100 | 25 (≈ 64.7 µM) | >= 100 ug ml-1 | 100 | MIC (Staphylococcus aureus [5]): ≥ 100 µg/mL; MIC (Staphylococcus aureus [1]): ≥ 100 µg/mL; MIC [6]: ≥ 100 µg/mL; MIC (Streptococcus pneumoniae): 25 µg/mL (≈ 64.7 µM); MIC (Clostridioides difficile): ≥ 100 µg/mL; MIC (Bacillus anthracis): 50 µg/mL (≈ 129 µM)
C=CCN1C(=O)/C(=C/c2ccc(-c3ccc(S(=O)(=O)O)cc3)o2)SC1=S |  | ≥ 100 | ≥ 100 | >= 100 ug ml-1 | 9 | 
